Assay results collected from several papers.
Each line is one published result; the experiments were not run side by side.
MAP2K6: Dual specificity mitogen-activated protein kinase kinase 6 (MAP2K6, Homo sapiens, UniProt P52564)

SMILES | target | observed | action | technique | tested at | measurement | value
COc1cc2ncnc(Nc3ccc(Oc4ccccc4)cc3C)c2cc1OC | MAP2K6 | enzyme activity | inhibitor |  | 1 µM | inhibition | 3%
FC(F)c1nc2ccccc2n1-c1nc(N2CCOCC2)nc(N2CCOCC2)n1 | MAP2K6 | enzyme activity | inhibitor |  | 10 µM | remaining activity | 83%
CCC(=N\O)/C(C)=C/c1ccc(F)cc1 | MAP2K6 | cell-free assay |  | competition with immobilised ligand | 1 µM | remaining binding | 98%
Cc1ccc(C(=O)Nc2ccc(CN3CCN(C)CC3)c(C(F)(F)F)c2)cc1C#Cc1cnc2cccnn12 | MAP2K6 | enzyme activity | inhibitor |  | 23.5 nM | remaining activity | 100%
C[C@@H]1CN(c2cc(-c3nn(C)c4ccc(OC5(C)CC5)cc34)ncn2)C[C@H](C)O1 | MAP2K6 | cell-free assay |  | competition with immobilised ligand | 1 µM | remaining binding | 89%
Cn1c2c(c3ccc(Cl)c(Cl)c31)C(C#N)C1(CCCC1)NC2=O (centres unmarked) | MAP2K6 | thermal stability |  | DSF | 10 µM | ΔTm | 0 °C
CC(C)(C)c1nc(-c2cccc(NS(=O)(=O)c3c(F)cccc3F)c2F)c(-c2ccnc(N)n2)s1 | Dual specificity mitogen-activated protein kinase kinase 6 (MAP2K6, Homo sapiens, UniProt P52564, S207D/T211D) | enzyme activity | inhibitor | radiometric | 1 µM | remaining activity | 96%
Cc1ccc(NC(=O)c2ccc(C)c(C(F)(F)F)c2)cc1C#Cc1nn(C2CCC(O)CC2)c2ncnc(N)c12 (centres unmarked) | MAP2K6 | cell-free assay |  |  | 10 µM | remaining signal | 43%
CNC(=O)c1cc(Oc2ccc(NC(=O)Nc3ccc(Cl)c(C(F)(F)F)c3)cc2)ccn1 | MAP2K6 | enzyme activity | inhibitor |  | 10 µM | inhibition | 99%
Cc1cnc(NC2CCOCC2)nc1-n1cnc(C(=O)NC(CN)c2cc(F)cc(Cl)c2)c1 (centres unmarked) | MAP2K6 | enzyme activity | inhibitor | radiometric | 1 µM | remaining activity | 96%
Nc1nc(Nc2ccc(S(N)(=O)=O)cc2)nn1C(=O)c1c(F)cccc1F | MAP2K6 | cell-free assay |  |  | 0.5 µM | remaining signal | 90.5%
Cn1c2c(c3ccc(Cl)c(Cl)c31)C(C#N)C(C)(C)NC2=O (centres unmarked) | MAP2K6 | thermal stability |  | DSF | 10 µM | ΔTm | 0.2 °C
Cc1c[nH]c2nccc(Oc3c(F)cc(Nc4cc(Cl)nc(N)n4)cc3F)c12 | MAP2K6 | cell-free assay |  | competition with immobilised ligand | 0.1 µM | remaining binding | 99%
Cn1c(=O)n(-c2ccc(C(C)(C)C#N)cc2)c2c3cc(-c4cnc5ccccc5c4)ccc3ncc21 | MAP2K6 | enzyme activity | inhibitor |  | 10 µM | remaining activity | 93%
Cc1nc(Cc2cccc(C(F)(F)F)c2)sc1-c1ccc(C(N)=O)nc1 | MAP2K6 | cell-free assay |  | competition with immobilised ligand | 1 µM | remaining binding | 69%
CNCc1ccc(-c2cc(-c3nc(-c4ccc(S(=O)(=O)C(C)C)cc4)cnc3N)on2)cc1 | MAP2K6 | enzyme activity | inhibitor |  | 0.4 µM | inhibition | 15%
COc1cc(Nc2cnc(C#N)c(O[C@H](C)CN(C)C)n2)ncc1-c1cnn(C)c1 | MAP2K6 | enzyme activity | inhibitor | radiometric | 1 µM | remaining activity | 71%
Cc1ccc(NC(=O)c2ccc(CN3CCN(C)CC3)cc2)cc1Nc1nc(-c2cccnc2)cs1 | MAP2K6 | cell-free assay |  |  | 0.5 µM | remaining signal | 96.5%

SMILES | target | observed | action | technique | tested at | measurement | value
C[C@H](c1ccc(F)cc1)N(Cc1cccc(C(=O)O)c1)C(=O)c1cnc2ccccc2c1 | MAP2K6 | cell-free assay |  | competition with immobilised ligand | 1 µM | remaining binding | 100%
CN1CC(Oc2cnc(C#N)cc2-c2ccn3nc(NC(=O)C4CC4)cc3c2)C1 | MAP2K6 | enzyme activity | inhibitor |  | 1 µM | inhibition | 21%
COc1cc(/C=C/C(=O)CC(=O)/C=C/c2ccc(O)c(OC)c2)ccc1O | MAP2K6 | enzyme activity | inhibitor |  | 1 µM | activity vs control | 102%
CCCCN(CCCC)C(=O)CN1C[C@@H](c2cc(OC)c3c(c2)OCO3)[C@H](C(=O)O)[C@H]1CC(C)(C)CCC | MAP2K6 | cell-free assay |  | competition with immobilised ligand | 1 µM | remaining binding | 90.8%
Cn1c2c(c3ccc(Cl)c(Cl)c31)C(C#N)C1(CCCCC1)NC2=O (racemic) | MAP2K6 | thermal stability |  | DSF | 10 µM | ΔTm | 0.2 °C
O=C1Nc2ccc(Cl)cc2C1=Cc1cc(Cl)c(O)c(Cl)c1 | MAP2K6 | cell-free assay |  |  | 0.5 µM | remaining signal | 96.4%
CN(C)CC#Cc1ccc(OCCCc2sc(N3CCc4cccc(C(=O)Nc5nc6ccccc6s5)c4C3)nc2C(=O)O)c(F)c1 | MAP2K6 | cell-free assay |  | competition with immobilised ligand | 1 µM | remaining binding | 100%
Cc1ccc(Nc2nccc(N(C)c3ccc4c(C)n(C)nc4c3)n2)cc1S(N)(=O)=O | MAP2K6 | enzyme activity | inhibitor |  | 0.3 µM | inhibition | -10%
CS(=O)(=O)CCNCc1ccc(-c2ccc3ncnc(Nc4ccc(OCc5cccc(F)c5)c(Cl)c4)c3c2)o1 | MAP2K6 | cell-free assay |  |  | 0.5 µM | remaining signal | 95.4%
O=C(Nc1cnn(-c2csc(C(=O)NC3COC3)c2)c1)Nc1ccccc1Cl | MAP2K6 | enzyme activity | inhibitor |  | 5 µM | remaining activity | 96.4%
CN(C)C1CCN(CC#Cc2nn(C3CCCC3)c3nc(NCc4ccccc4)ncc23)C1 (centres unmarked) | MAP2K6 | enzyme activity | inhibitor | FRET | 0.1 µM | inhibition | 0%
CC(C)(O)[C@H]1CC[C@H](Nc2ccc3ncc(-c4cccc(C(F)(F)F)c4)n3n2)CC1 | MAP2K6 | enzyme activity | inhibitor |  | 1 µM | remaining activity | 90.6%
Cn1cc(Cl)c2c(Oc3c(F)cc(Nc4cc(Cl)nc(N)n4)cc3F)ccnc21 | MAP2K6 | cell-free assay |  | competition with immobilised ligand | 0.1 µM | remaining binding | 100%
CN1CCC2(CC1)NC(=O)c1c(c3ccc(Cl)c(Cl)c3n1C)C2C#N (racemic) | MAP2K6 | thermal stability |  | DSF | 10 µM | ΔTm | 0 °C
C[S+]([O-])c1ccc(-c2nc(-c3ccncc3)c(-c3ccc(F)cc3)[nH]2)cc1 (centres unmarked) | MAP2K6 | cell-free assay |  |  | 0.5 µM | remaining signal | 102%
Cn1c2c(c3ccc(Cl)c(Cl)c31)C(C#N)C1(CCOCC1)NC2=O (centres unmarked) | MAP2K6 | thermal stability |  | DSF | 10 µM | ΔTm | 0 °C
CCN(CC)c1ccc(C2=NNC(=O)CC2C)cc1[N+](=O)[O-] (centres unmarked) | MAP2K6 | enzyme activity | inhibitor |  | 10 µM | remaining activity | 97%
